In ChEMBL document CHEMBL1287742, “Synthetic pseudopterosin analogues: A novel class of antiinflammatory drug candidates” (2010):
Values joined by “and” are separate entries in the source; they are usually repeats but may differ in a detail not shown here. Equal values may be shown once. Active and inactive are the calls of the source. The rule behind the calls is not given here.

test system: Mus musculus; assay: Antiinflammatory activity in mouse assessed as effective dose per ear for inhibition of PMA-induced ear edema; type: functional; conditions: not given
Method in brief: (§1)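 Mouse ear edema: test compound applied topically in acetone to the inside pinna of the left ear together with PMA (2 µg/ear), under brief halothane anesthesia. Right ears received acetone only. Five mice per group. After 3 h 20 min the mice were euthanized and a 6 mm central ear biopsy was weighed. Edema was taken as the left-minus-right weight difference, expressed as % inhibition versus the PMA-only control group.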

| SMILES | ED50 |
| --- | --- |
| CC(C)=C[C@H]1C[C@H](C)[C@H]2CC[C@H](C)c3c(O[C@@H]4OC[C@@H](O)[C@H](O)[C@H]4O)c(O)c(C)c1c32 [PSEUDOPTEROSIN A] | 12 µg |

test system: Mus musculus; assay: Antiinflammatory activity in mouse assessed as inhibition of PMA-induced ear edema at 25 ug/ear administered topically as single dose after PMA challenge and measured after 3 hrs and 20 mins; type: functional; conditions: in the assay text read “simultaneously with PMA” for “after PMA challenge”; method in brief: as §1

| SMILES | inhibition (INH) | inhibition |
| --- | --- | --- |
| C[C@@H]1OC(Oc2c(O)cc3c4c2CCCC4CCC3)[C@@H](O)[C@H](O)[C@@H]1O (some centres not stated) | 24% |  |
| Cc1c(O)c(O[C@@H]2O[C@@H](C)[C@@H](O)[C@@H](O)[C@@H]2O)c2c3c1CCCC3CCC2 (some centres not stated) | 49% |  |
| C[C@@H]1CC[C@@H]2CCCc3cc(O[C@@H]4O[C@@H](C)[C@@H](O)[C@@H](O)[C@@H]4O)c(O)c1c32 (relative stereo) | 50% |  |
| C[C@@H]1O[C@@H](Oc2c(O)c(C(F)(F)F)c3c4c2CCCC4CCC3)[C@@H](O)[C@H](O)[C@@H]1O (some centres not stated) | 45% and 53% |  |
| C[C@@H]1O[C@@H](Oc2cc3c4c(c2O)[C@@H](C)CC[C@@H]4CCC3)[C@@H](O)[C@H](O)[C@@H]1O (relative stereo) | 58% |  |
| C[C@@H]1O[C@@H](Oc2cc3c4c(c2O)C(=O)CCC4CCC3)[C@@H](O)[C@H](O)[C@@H]1O (some centres not stated) |  | inactive |
| Oc1cc2c3c(c1OC1OC[C@@H](O)[C@H](O)[C@H]1O)CCCC3CCC2 (some centres not stated) | 37% |  |
| C[C@@H]1O[C@@H](Oc2cc3c4c(c2O)C(C)(C)CCC4CCC3)[C@@H](O)[C@H](O)[C@@H]1O (some centres not stated) | 38% |  |
| Oc1c(OC2OC[C@@H](O)[C@H](O)[C@H]2O)cc2c3c1CCCC3CCC2 (some centres not stated) | 44% |  |
| CC(C)=C[C@H]1C[C@H](C)[C@H]2CC[C@H](C)c3c(O[C@@H]4OC[C@@H](O)[C@H](O)[C@H]4O)c(O)c(C)c1c32 [PSEUDOPTEROSIN A] | 70% |  |
| C[C@@H]1O[C@@H](Oc2cc3c4c(c2O)CCCC4CCC3)[C@@H](O)[C@H](O)[C@@H]1O (some centres not stated) | 34% |  |
